According to ChEMBL document CHEMBL1137611, “Toward potent ghrelin receptor ligands based on trisubstituted 1,2,4-triazole structure. 2. Synthesis and pharmacological in vitro and in vivo evaluations” (J Med Chem, 2007):
pEC50, pIC50: −log10 of the molar value.

How the values were obtained:
[1] = molecular target: T1, Growth hormone secretagogue receptor type 1 (Homo sapiens, UniProt Q92847); assay: Activity at human GHS1a receptor expressed in CHO cells assessed as accumulation of intracellular calcium level at 10 uM relative to ghrelin; type: functional, cell-based
Outline: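 CHO cells transiently electroporated with hGHS-R1a, loaded 24 h later with 1 μM Fluo-4AM (1 h, 37 °C, dark), then de-esterified 30 min at room temperature. Fluorescence (ex 485/em 525 nm) recorded over 60 s, compound at 10 μM added at 15 s. Triplicates, at least two independent experiments. Response expressed as percent of maximum with 0.1 μM ghrelin.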

Rattus norvegicus [2] = organism: Rattus norvegicus; assay: Effect on cumulative food intake per 100 g body weight of Sprague-Dawley rat at 160 ug after 2 hrs; type: functional
Outline: (§1)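 Young-adult male rats (125–150 g), singly housed, acclimated 1 week and trained daily for a further week. Test compound given sc at 160 μg/kg mid-morning, then returned to cages with a known amount of chow. Cumulative intake recorded at 2 or 6 h as g food/100 g body weight.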

Rattus norvegicus [3] = organism: Rattus norvegicus; assay: Inhibition of hexarelin-stimulated cumulative food intake per 100 g body weight of Sprague-Dawley rat at 160 ug after 2 hrs; type: functional
Outline: (§2)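 Young-adult male rats (125–150 g), singly housed, acclimated and trained. Compound given sc at time −10 min (0, 20, 80, 160 or 320 μg/kg), then hexarelin 80 μg/kg sc at time 0. Rats returned to home cages with a known amount of chow. Cumulative intake recorded as g food/100 g body weight at 2 h and 6 h.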

Rattus norvegicus [4] = organism: Rattus norvegicus; assay: Inhibition of hexarelin-stimulated cumulative food intake per 100 g body weight of Sprague-Dawley rat at 160 ug after 6 hrs; type: functional; outline: as §2
Rattus norvegicus [5] = organism: Rattus norvegicus; assay: Effect on cumulative food intake per 100 g body weight of Sprague-Dawley rat at 160 ug after 6 hrs; type: functional; outline: as §1
[6] = molecular target: T1, Growth hormone secretagogue receptor type 1; assay: Agonist activity at human GHS1a receptor expressed in CHO cells assessed as accumulation of intracellular calcium level; type: functional, cell-based
Outline: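 Fluo-4AM calcium assay in CHO cells transiently expressing hGHS-R1a. Fluorescence recorded at ex 485/em 525 nm over 60 s after automated addition of increasing agonist concentrations. EC50 taken from the dose-response curve.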

[7] = molecular target: T1, Growth hormone secretagogue receptor type 1; assay: Displacement of [125I]His9-ghrelin from human cloned GHS1a receptor expressed in LLC PK1 cells; type: cell-based
[8] = molecular target: T1, Growth hormone secretagogue receptor type 1; assay: Antagonist activity at human GHS1a receptor expressed in CHO cells assessed as accumulation of intracellular calcium level; type: functional, cell-based
Rattus norvegicus [9] = assay: Inhibition of hexarelin-stimulated cumulative food intake per 100 g body weight of Sprague-Dawley rat at 320 ug/kg; type: functional; outline: as §2
Rattus norvegicus [10] = assay: Inhibition of hexarelin-stimulated cumulative food intake per 100 g body weight of Sprague-Dawley rat at 80 ug/kg; type: functional; outline: as §2
Rattus norvegicus [11] = assay: Inhibition of hexarelin-stimulated cumulative food intake per 100 g body weight of Sprague-Dawley rat at 20 ug/kg; type: functional; outline: as §2
Rattus norvegicus [12] = assay: Inhibition of growth hormone secretion in infant Sprague-Dawley rat at 160 ug/kg, sc; type: functional
Outline: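 Male 10-day-old pups (~25 g), separated from dams 1 h before testing, groups of eight. Dosed sc with vehicle (DMSO, final 1:300), compound 160 μg/kg, or compound 10 min before hexarelin 80 μg/kg sc. Decapitated 15 min later; plasma GH measured by rat GH enzyme immunoassay and expressed as ng/mL against the NIDDK-rGH-RP-2 standard.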

T1 sequence (Q92847 whole entry): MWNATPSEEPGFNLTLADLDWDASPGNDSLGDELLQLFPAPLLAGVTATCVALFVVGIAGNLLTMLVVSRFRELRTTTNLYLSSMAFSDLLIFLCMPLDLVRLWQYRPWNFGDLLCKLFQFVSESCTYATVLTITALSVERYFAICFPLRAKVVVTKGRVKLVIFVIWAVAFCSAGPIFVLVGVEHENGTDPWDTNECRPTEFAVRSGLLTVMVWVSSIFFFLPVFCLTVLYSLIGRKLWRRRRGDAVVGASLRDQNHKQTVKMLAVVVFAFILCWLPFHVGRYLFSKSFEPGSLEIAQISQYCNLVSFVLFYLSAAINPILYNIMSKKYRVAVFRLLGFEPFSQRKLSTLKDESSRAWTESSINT

## O=C(N[C@H](Cc1c[nH]c2ccccc12)c1nnc(CCc2c[nH]c3ccccc23)n1Cc1ccccc1)[C@H]1CCCNC1
[1]
  Activity: 50%
Rattus norvegicus [2]
  Activity: 0.52 g
Rattus norvegicus [3]
  Activity: 0.16 g
Rattus norvegicus [4]
  Activity: 0.62 g
Rattus norvegicus [5]
  Activity: 0.6 g
[6]
  pEC50: 8.00
[7]
  pIC50: 7.89

## COc1ccc(Cn2c(CCc3c[nH]c4ccccc34)nnc2[C@@H](Cc2c[nH]c3ccccc23)NC(=O)C(C)(C)N)cc1
[1]
  Activity: 9%
[8]
  Kb: 4 nM

## COc1ccc(Cn2c(CCc3c[nH]c4ccccc34)nnc2[C@@H](Cc2c[nH]c3ccccc23)NC(=O)[C@H]2CCCN2)cc1
Rattus norvegicus [9]
  Activity: 0.58 g
[1]
  Activity: 7%
Rattus norvegicus [10]
  Activity: 0.15 g
Rattus norvegicus [2]
  Activity: 0.01 g
Rattus norvegicus [3]
  Activity: 0.05 g
Rattus norvegicus [4]
  Activity: 0.36 g
Rattus norvegicus [5]
  Activity: 0.03 g
[8]
  Kb: 7 nM
Rattus norvegicus [11]
  Activity: 0.17 g

## CCc1ccc(-n2c(CCc3c[nH]c4ccccc34)nnc2[C@@H](Cc2c[nH]c3ccccc23)NC(=O)C2CCNCC2)cc1
[1]
  Activity: 100%
[6]
  pEC50: 7.82
[7]
  pIC50: 7.02

## COc1ccc(Cn2c(CCc3c[nH]c4ccccc34)nnc2[C@@H](Cc2c[nH]c3ccccc23)NC(=O)C2CCNCC2)c(OC)c1
[1]
  Activity: 77%
Rattus norvegicus [2]
  Activity: 0.01 g
Rattus norvegicus [3]
  Activity: 0.11 g
Rattus norvegicus [4]
  Activity: 0.86 g
Rattus norvegicus [5]
  Activity: 0.01 g
[6]
  pEC50: 9.22

## COc1ccc(Cn2c(CCc3c[nH]c4ccccc34)nnc2[C@@H](Cc2c[nH]c3ccccc23)NC(=O)[C@@H]2CCCN2)c(OC)c1
[1]
  Activity: 0%
[8]
  Kb: 11 nM
[7]
  pIC50: 8.25

## CCc1ccc(Cn2c(CCc3ccccc3)nnc2[C@@H](Cc2c[nH]c3ccccc23)NC(=O)C2CCNCC2)cc1
[1]
  Activity: 101%
Rattus norvegicus [2]
  Activity: 0.03 g
Rattus norvegicus [3]
  Activity: 1.4 g
Rattus norvegicus [4]
  Activity: 1.66 g
Rattus norvegicus [5]
  Activity: 0.35 g
[6]
  pEC50: 8.11

## COc1ccc(Cn2c(CCc3ccccc3)nnc2[C@@H](Cc2c[nH]c3ccccc23)NCCN)c(OC)c1
[1]
  Activity: 59%
[6]
  pEC50: 6.55

## COc1ccc(Cn2c(CCc3ccccc3)nnc2[C@@H](Cc2c[nH]c3ccccc23)NC(=O)[C@H]2CCCNC2)cc1
[1]
  Activity: 20%
[8]
  Kb: 10 nM

## COc1ccc(Cn2c(CCc3c[nH]c4ccccc34)nnc2[C@@H](Cc2c[nH]c3ccccc23)NC(=O)[C@H]2CCCCN2)cc1
[1]
  Activity: 0%
Rattus norvegicus [2]
  Activity: 0.04 g
Rattus norvegicus [3]
  Activity: 1.25 g
Rattus norvegicus [4]
  Activity: 1.68 g
Rattus norvegicus [5]
  Activity: 0.06 g
[8]
  Kb: 8 nM

## COc1ccc(Cn2c(CCc3c[nH]c4ccccc34)nnc2[C@@H](Cc2c[nH]c3ccccc23)NC(=O)[C@@H]2CCCN2)cc1
[1]
  Activity: 2%
Rattus norvegicus [2]
  Activity: 0.05 g
Rattus norvegicus [3]
  Activity: 0.44 g
Rattus norvegicus [4]
  Activity: 0.48 g
Rattus norvegicus [5]
  Activity: 0.2 g
[8]
  Kb: 6 nM

## COc1ccc(Cn2c(CCc3c[nH]c4ccccc34)nnc2[C@@H](Cc2c[nH]c3ccccc23)NC(=O)CN)c(OC)c1
[1]
  Activity: 0%
Rattus norvegicus [2]
  Activity: 0.01 g
Rattus norvegicus [3]
  Activity: 0.39 g
Rattus norvegicus [4]
  Activity: 0.74 g
Rattus norvegicus [5]
  Activity: 0.01 g
[8]
  Kb: 27 nM

## NCC(=O)N[C@H](Cc1c[nH]c2ccccc12)c1nnc(CCc2ccccc2)n1-c1ccccc1
[1]
  Activity: 7%
[7]
  pIC50: < 6.00

## CCc1ccc(-n2c(CCc3c[nH]c4ccccc34)nnc2[C@@H](Cc2c[nH]c3ccccc23)NC(=O)CN)cc1
[1]
  Activity: 4%
[7]
  pIC50: < 6.00

## COc1ccc(Cn2c(CCc3ccccc3)nnc2[C@@H](Cc2c[nH]c3ccccc23)NC(=O)[C@H]2CCCCN2)cc1
[1]
  Activity: 7%
Rattus norvegicus [2]
  Activity: 0.01 g
Rattus norvegicus [3]
  Activity: 0.85 g
Rattus norvegicus [4]
  Activity: 1.07 g
Rattus norvegicus [5]
  Activity: 0.01 g
Rattus norvegicus [12]
  Activity: 6.09 ng/mL

## CCc1ccc(Cn2c(CCc3ccccc3)nnc2[C@@H](Cc2c[nH]c3ccccc23)NC(=O)[C@H]2CCCNC2)cc1
[1]
  Activity: 11%
[7]
  pIC50: 6.89

## COc1ccc(Cn2c(CCc3ccccc3)nnc2[C@@H](Cc2c[nH]c3ccccc23)NC(=O)CN)c(OC)c1
[1]
  Activity: 0%
Rattus norvegicus [2]
  Activity: 0.01 g
Rattus norvegicus [3]
  Activity: 1.26 g
Rattus norvegicus [4]
  Activity: 1.48 g
Rattus norvegicus [5]
  Activity: 0.08 g
[7]
  pIC50: 6.81

## CCc1ccc(-n2c(CCc3c[nH]c4ccccc34)nnc2[C@@H](Cc2c[nH]c3ccccc23)NC(=O)[C@@H]2CCCN2)cc1
[1]
  Activity: 5%
[7]
  pIC50: 6.46

## COc1ccc(Cn2c(CCc3c[nH]c4ccccc34)nnc2[C@@H](Cc2c[nH]c3ccccc23)NC(=O)C2CCNCC2)cc1
[1]
  Activity: 93%
Rattus norvegicus [2]
  Activity: 0.01 g
Rattus norvegicus [3]
  Activity: 0.4 g
Rattus norvegicus [4]
  Activity: 1.05 g
Rattus norvegicus [5]
  Activity: 0.37 g
[6]
  pEC50: 8.52

## COc1ccc(Cn2c(CCc3ccccc3)nnc2[C@@H](Cc2c[nH]c3ccccc23)NC(=O)[C@@H]2CCCCN2)c(OC)c1
[1]
  Activity: 0%
[7]
  pIC50: 6.87

## COc1ccc(Cn2c(CCC3C=Nc4ccccc43)nnc2[C@@H](Cc2c[nH]c3ccccc23)NC(=O)CN)cc1 (stereo partly drawn)
[1]
  Activity: 2%
[7]
  pIC50: 6.86

## COc1ccc(Cn2c(CCc3ccccc3)nnc2[C@@H](Cc2c[nH]c3ccccc23)NC(=O)[C@@H]2C[C@@H](O)CN2)cc1
[1]
  Activity: 87%
Rattus norvegicus [2]
  Activity: 0.01 g
Rattus norvegicus [3]
  Activity: 0.02 g
Rattus norvegicus [4]
  Activity: 0.35 g
Rattus norvegicus [5]
  Activity: 0.01 g
[7]
  pIC50: 6.76

## COc1ccc(Cn2c(CCc3c[nH]c4ccccc34)nnc2[C@@H](Cc2c[nH]c3ccccc23)NC(=O)[C@H]2CCCNC2)c(OC)c1
[1]
  Activity: 48%
Rattus norvegicus [2]
  Activity: 0.01 g
Rattus norvegicus [3]
  Activity: 0.33 g
Rattus norvegicus [4]
  Activity: 0.65 g
Rattus norvegicus [5]
  Activity: 0.01 g
[6]
  pEC50: 8.28
[7]
  pIC50: 8.19

## COc1ccc(Cn2c(CCc3ccccc3)nnc2[C@@H](Cc2c[nH]c3ccccc23)NC(=O)CN)cc1
Rattus norvegicus [9]
  Activity: 0.36 g
[1]
  Activity: 0%
Rattus norvegicus [10]
  Activity: 0.56 g
Rattus norvegicus [2]
  Activity: 0.01 g
Rattus norvegicus [3]
  Activity: 0.01 g
Rattus norvegicus [4]
  Activity: 0.28 g
Rattus norvegicus [5]
  Activity: 0.04 g
Rattus norvegicus [11]
  Activity: 0.63 g
Rattus norvegicus [12]
  Activity: 9.85 ng/mL

## CC(C)(N)C(=O)N[C@H](Cc1c[nH]c2ccccc12)c1nnc(CCc2c[nH]c3ccccc23)n1Cc1ccccc1
[1]
  Activity: 73%

## O=C(N[C@H](Cc1c[nH]c2ccccc12)c1nnc(CCc2c[nH]c3ccccc23)n1-c1ccccc1)C1CCNCC1
[1]
  Activity: 100%
[6]
  pEC50: 8.64

## CCc1ccc(Cn2c(CCc3ccccc3)nnc2[C@@H](Cc2c[nH]c3ccccc23)NC(=O)CN)cc1
[1]
  Activity: 0%
Rattus norvegicus [2]
  Activity: 0.01 g
Rattus norvegicus [3]
  Activity: 0.79 g
Rattus norvegicus [4]
  Activity: 0.81 g
Rattus norvegicus [5]
  Activity: 0.03 g
[7]
  pIC50: 6.12

## COc1ccc(-n2c(CCc3ccccc3)nnc2[C@@H](Cc2c[nH]c3ccccc23)NC(=O)CN)c(OC)c1
[1]
  Activity: 27%
[7]
  pIC50: < 6.00

## COc1ccc(Cn2c(CCc3ccccc3)nnc2[C@@H](Cc2c[nH]c3ccccc23)NC(=O)[C@@H]2CCCNC2)cc1
[1]
  Activity: 89%
[6]
  pEC50: 7.44

## Cc1ncccc1-n1c(CCc2ccccc2)nnc1[C@@H](Cc1c[nH]c2ccccc12)NC(=O)C1CCNCC1
[1]
  Activity: 78%
[7]
  pIC50: < 6.00

## O=C(N[C@H](Cc1c[nH]c2ccccc12)c1nnc(CCc2c[nH]c3ccccc23)n1Cc1ccccc1)C1CCNCC1
[1]
  Activity: 75%
Rattus norvegicus [2]
  Activity: 0.01 g
Rattus norvegicus [3]
  Activity: 0.38 g
Rattus norvegicus [4]
  Activity: 0.6 g
Rattus norvegicus [5]
  Activity: 0.11 g
[6]
  pEC50: 8.27
[7]
  pIC50: 7.62

## COc1ccc(Cn2c(CCc3c[nH]c4ccccc34)nnc2[C@@H](Cc2c[nH]c3ccccc23)NC(=O)[C@H]2CCCNC2)cc1
[1]
  Activity: 111%
Rattus norvegicus [2]
  Activity: 0.01 g
Rattus norvegicus [3]
  Activity: 0.62 g
Rattus norvegicus [4]
  Activity: 0.76 g
Rattus norvegicus [5]
  Activity: 0.06 g
[6]
  pEC50: 8.60

## COc1ccc(Cn2c(CCc3ccccc3)nnc2[C@@H](Cc2c[nH]c3ccccc23)NC(=O)C2CCCCN2)cc1 (single isomer, unassigned)
[1]
  Activity: 3%
Rattus norvegicus [2]
  Activity: 0.01 g
Rattus norvegicus [3]
  Activity: 0.06 g
Rattus norvegicus [4]
  Activity: 0.56 g
Rattus norvegicus [5]
  Activity: 0.01 g
